According to ChEMBL document CHEMBL1134485, “Diguanidino and "reversed" diamidino 2,5-diarylfurans as antimicrobial agents” (2001):
≈ marks a conversion by molar mass, not a printed value.

Key:
Format in all cases: functional
[1] = tested on: Aspergillus flavus; experiment: Minimum fungicidal concentration against Aspergillus flavus 107.96
Outline: (§1)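 Mould MFC: 100 µL aliquots from macrodilution tubes (RPMI 1640/MOPS pH 7.0, 0.5 × 10³ to 2.5 × 10³ CFU/mL conidial inoculum, 30 °C, 48-72 h, drug 100 to 0.09 µg/mL) showing complete growth inhibition plated on Sabouraud agar; MFC taken as lowest drug concentration giving three or fewer colonies.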

[2] = tested on: Candida albicans; experiment: Minimum inhibitory concentration required to inhibit 100% inoculum of Candida albicans 159.95
[3] = tested on: Aspergillus fumigatus; experiment: Minimum fungicidal concentration against Aspergillus fumigatus 165.86; outline: as §1
[4] = tested on: Candida albicans; experiment: Minimum inhibitory concentration required to inhibit 80% inoculum of Candida albicans 116.98
Outline: (§2)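 Broth macrodilution following NCCLS M27-T, drug dilutions 100 to 0.09 µg/mL, in RPMI 1640 with glutamine, no bicarbonate, buffered to pH 7.0 with 0.165 M MOPS. Inoculum grown at 35 °C, adjusted to 0.5 × 10³ to 2.5 × 10³ CFU/mL, incubated at 35 °C and read at 48 h. MIC80 is the lowest concentration giving […] visual turbidity relative to the growth-control tube.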

[5] = tested on: Aspergillus fumigatus; experiment: Minimum inhibitory concentration required to inhibit 100% inoculum of Aspergillus fumigatus 182.99
[6] = tested on: Candida albicans; experiment: Minimum inhibitory concentration required to inhibit 80% inoculum of Candida albicans A39; outline: as §2
[7] = tested on: Candida albicans; experiment: Minimum fungicidal concentration against Candida albicans 156.97
Outline: (§3)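 Yeast MFC: after broth macrodilution (RPMI 1640/MOPS pH 7.0, 0.5 × 10³ to 2.5 × 10³ CFU/mL, 35 °C, 48 h or 72 h for C. neoformans, drug 100 to 0.09 µg/mL), 100 µL from tubes with complete inhibition plated on Sabouraud agar; lowest concentration yielding three or fewer colonies recorded.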

[8] = tested on: Candida albicans; experiment: Minimum fungicidal concentration against Candida albicans A39; outline: as §3
[9] = tested on: Candida albicans; experiment: Minimum inhibitory concentration required to inhibit 80% inoculum of Candida albicans 159.95; outline: as §2
[10] = tested on: Fusarium solani; experiment: Minimum inhibitory concentration required to inhibit 100% inoculum of Fusarium solani 152.89
[11] = tested on: Candida albicans; experiment: Minimum inhibitory concentration required to inhibit 100% inoculum of Candida albicans 156.97
[12] = tested on: Candida albicans; experiment: Minimum inhibitory concentration required to inhibit 100% inoculum of Candida albicans A39
[13] = tested on: Candida albicans; experiment: Minimum inhibitory concentration required to inhibit 80% inoculum of Candida albicans 117.00; outline: as §2
[14] = tested on: Mycobacterium tuberculosis; experiment: In vitro minimum inhibitory concentration required to inhibit Mycobacterium tuberculosis
Outline: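 M. tuberculosis H37Rv grown in BACTEC 12B medium; fluorometric broth microdilution (Microplate Alamar Blue Assay). […] MIC = lowest concentration reducing relative fluorescence units by ≥90% relative to control culture. Testing done by TAACF.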

[15] = tested on: Aspergillus flavus; experiment: Minimum fungicidal concentration against Aspergillus flavus 141.88; outline: as §1
[16] = tested on: Candida albicans; experiment: Minimum fungicidal concentration against Candida albicans 159.95; outline: as §3
[17] = tested on: Candida albicans; experiment: In vitro minimum fungicidal concentration against Candida albicans.; outline: as §3
[18] = tested on: Aspergillus flavus; experiment: Minimum inhibitory concentration required to inhibit 100% inoculum of Aspergillus flavus 141.88
[19] = tested on: Candida albicans; experiment: Minimum inhibitory concentration required to inhibit 100% inoculum of Candida albicans 117.00
[20] = tested on: Aspergillus fumigatus; experiment: Minimum inhibitory concentration required to inhibit 80% inoculum of Aspergillus fumigatus 168.95
[21] = tested on: Candida albicans; experiment: Minimum fungicidal concentration against Candida albicans 116.98; outline: as §3
[22] = tested on: Aspergillus fumigatus; experiment: Minimum inhibitory concentration required to inhibit 80% inoculum of Aspergillus fumigatus 119.00
[23] = tested on: Aspergillus fumigatus; experiment: Minimum inhibitory concentration required to inhibit 80% inoculum of Aspergillus fumigatus 182.99
[24] = tested on: Candida albicans; experiment: Minimum inhibitory concentration required to inhibit 100% inoculum of Candida albicans 116.98
[25] = tested on: Aspergillus fumigatus; experiment: Minimum inhibitory concentration required to inhibit 100% inoculum of Aspergillus fumigatus 165.86
[26] = tested on: Candida albicans; experiment: Minimum inhibitory concentration required to inhibit 80% inoculum of Candida albicans 156.97; outline: as §2
[27] = tested on: Rhizopus arrhizus; experiment: Minimum fungicidal concentration against Rhizopus arrhizus 117.89; outline: as §1
[28] = tested on: Aspergillus flavus; experiment: Minimum inhibitory concentration required to inhibit 80% inoculum of Aspergillus flavus 141.88
[29] = tested on: Aspergillus fumigatus; experiment: Minimum fungicidal concentration against Aspergillus fumigatus 182.99; outline: as §1
[30] = tested on: Aspergillus fumigatus; experiment: Minimum fungicidal concentration against Aspergillus fumigatus 168.95; outline: as §1

Cc1ccc(C(=N)Nc2ccc(-c3ccc(-c4ccc(NC(=N)c5ccc(C)cn5)cc4C)o3)c(C)c2)nc1
MFC [1]: > 100 µg/mL | MIC [2]: 1.58 µg/mL (≈ 3.07 µM) | MFC [3]: > 100 µg/mL | MIC [4]: 1.56 µg/mL (≈ 3.03 µM) | MIC [5]: 50 µg/mL (≈ 97.2 µM) | MIC [6]: 1.56 µg/mL (≈ 3.03 µM) | MFC [7]: > 100 µg/mL | MFC [8]: 25 µg/mL (≈ 48.6 µM) | MIC [9]: 0.79 µg/mL (≈ 1.54 µM) | MIC [10]: 50 µg/mL (≈ 97.2 µM) | MIC [11]: 3.15 µg/mL (≈ 6.12 µM) | MIC [12]: 1.56 µg/mL (≈ 3.03 µM) | MIC [13]: 0.78 µg/mL (≈ 1.52 µM) | MIC [14]: 2 µg/mL (≈ 3.89 µM) | MFC [15]: > 100 µg/mL | MFC [16]: 3.12 µg/mL (≈ 6.06 µM) | MFC [17]: 10 µg/mL (≈ 19.4 µM) | MIC [18]: 50 µg/mL (≈ 97.2 µM) | MIC [19]: 3.12 µg/mL (≈ 6.06 µM) | MIC [20]: 10 µg/mL (≈ 19.4 µM) | MFC [21]: > 100 µg/mL | MIC [22]: 3.12 µg/mL (≈ 6.06 µM) | MIC [23]: 3.12 µg/mL (≈ 6.06 µM) | MIC [24]: 1.56 µg/mL (≈ 3.03 µM) | MIC [25]: 50 µg/mL (≈ 97.2 µM) | MIC [26]: 1.56 µg/mL (≈ 3.03 µM) | MFC [27]: 1.56 µg/mL (≈ 3.03 µM) | MIC [28]: 3.12 µg/mL (≈ 6.06 µM) | MFC [29]: > 100 µg/mL | MFC [30]: > 100 µg/mL
